Measurements published in PubChem BioAssay AID602232 (The Scripps Research Institute Molecular Screening Center, 2012).
Values without a mark were called inactive. Calls of active or inactive are those of the source.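 The calls were made as follows: active = normalized ATPase activity over 10% above control, with a t-test p below 0.05 against the vehicle group; inactive = the rest.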

Experiment: increase of myofibrillar ATP hydrolysis – biochemical, absorbance, porcine cardiac myofibrils, powder samples, mechanism study for cardiac RTF activator project (AID 602232)
Details: phosphate absorbance 660 nm, at 10 µM, stronger effect = higher value
Method in brief: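 Medium: pCa buffer, pH 7.0, with EGTA and NTA, EC50 calcium level. Compound: 10 µM single concentration. Reagent: ATP substrate, 3.02 mM final. Repeats: five replicate wells per compound. Signal: phosphate absorbance at 660 nm, Fiske-Subbarow reagent. Schedule: 5 min pre-exposure, 7 min reaction, 25 °C.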

Question: For CN1CCN(CCCN2c3ccccc3Sc3ccc(C(F)(F)F)cc32)CC1, which normalized ATPase activity is on record?
Answer: 0.986

Question: With CCOC(=O)c1sc(N)c(C#N)c1COC(=O)CNC(=O)c1cc(OC)c(OC)c(OC)c1 as the compound, how does the normalized ATPase activity read?
Answer: 1.11 (active)

Question: With COc1ccc(OC)c(/C=C2\N=C(c3ccccc3)OC2=O)c1 as the compound, how does the normalized ATPase activity read?
Answer: 1.03

Question: With COc1ccc(-c2nc3ccc(C4=NNC(=O)CC4C)cc3[nH]2)cc1 (stereo not given) as the compound, how does the normalized ATPase activity read?
Answer: 1.05

Question: With CCN1C(=O)/C(=C/N2CCc3ccccc32)SC1=S as the compound, how does the normalized ATPase activity read?
Answer: 0.984

Question: Which normalized ATPase activity does the source give for COc1ccccc1NS(=O)(=O)c1cc([N+](=O)[O-])ccc1N/N=C/c1c(C)[nH]c2ccccc12 here?
Answer: 1.08

Question: With Cc1cccn2c(=O)c(/C=C3\SC(=S)N(CC(C)C)C3=O)c(NCCCOC(C)C)nc12 as the compound, how does the normalized ATPase activity read?
Answer: 1.11 (active)

Question: For CCN1C(=O)/C(=C/C=C2/SCCN2C)SC1=S, which normalized ATPase activity is on record?
Answer: 1.07

Question: For S=C(Nc1ccc(N2CCOCC2)cc1)Nc1ccc2nc(-c3ccco3)c(-c3ccco3)nc2c1, which normalized ATPase activity is on record?
Answer: 1.06

Question: With CCN(CC)c1ccc(/C=c2\sc3nc4ccccc4n3c2=O)c(O)c1 as the compound, how does the normalized ATPase activity read?
Answer: 0.988

Question: Which normalized ATPase activity does the source give for CC(C)COCC(CN(Cc1ccccc1)c1ccccc1)N1CCCC1 (stereo not given) here?
Answer: 1.05

Question: With CCN(CC)c1ccc(/C=C2\SC(N)=NC2=O)cc1 as the compound, how does the normalized ATPase activity read?
Answer: 0.992

Question: Which normalized ATPase activity does the source give for Cc1ccc(/C=C2\Oc3c(ccc(O)c3CN3CCN(CCO)CC3)C2=O)cc1 here?
Answer: 0.928

Question: With CCCN1CCc2c(sc(NC(=S)NC(=O)c3ccccc3)c2C#N)C1 as the compound, how does the normalized ATPase activity read?
Answer: 0.984

Question: With CCOC(=O)c1cc2n(c1N)-c1ccccc1C2=O as the compound, how does the normalized ATPase activity read?
Answer: 1.03
